Results collected from several papers.
Lines come from different studies, so protocols differ.
Target: Tyrosine-protein kinase JAK2 (JAK2, Homo sapiens, UniProt O60674)
Read-out: enzyme activity
Action: inhibitor

SMILES	test	setting	remaining activity [%]
O=C(Nc1cnn(-c2csc(C(=O)NC3COC3)c2)c1)Nc1c(F)cccc1Cl	–	5 µM	96.5
Cc1nn(CC(F)(F)F)cc1Nc1ncc(Br)c(NCc2ccc(S(N)(=O)=O)cc2)n1	radiometric	1 µM	70
Oc1cccc(-c2nc(N3CCOCC3)c3oc4ncccc4c3n2)c1	–	10 µM	93
COc1cc(Cl)c(C(=O)N[C@@H](CN[C@H]2CC[C@@H](N)CC2)Cc2ccc(C#N)cc2)cc1-c1ccc(CN[C@H](C)c2ccc(C)cc2)o1	–	1 µM	104
O=C(NCCCNc1nc(Nc2cccc(CN3CCOCC3)c2)ncc1C1CC1)C1CCC1	radiometric	1 µM	46
Cc1ccc(C(=O)Nc2ccc(CN3CCN(C)CC3)c(C(F)(F)F)c2)cc1C#Cc1cnc2cccnn12	–	23.5 nM	58
CC(C)(C)c1nc2c(s1)c1nc(N)ncc1c1ccc(NS(=O)(=O)c3c(F)cccc3F)c(F)c12	radiometric	1 µM	85
Cn1c(=O)n(-c2ccc(C(C)(C)C#N)cc2)c2c3cc(-c4cnc5ccccc5c4)ccc3ncc21	–	10 µM	24
Cc1cnc(NC2CCOCC2)nc1-n1cnc(C(=O)NC(CN)c2cc(F)cc(Cl)c2)c1 (stereo not shown)	radiometric	1 µM	104
COc1cc(Nc2cnc(C#N)c(O[C@H](C)CN(C)C)n2)ncc1-c1cnn(C)c1	radiometric	10 µM	41
O=C(Nc1cccc(Nc2ncc(Br)c(NCCc3cnc[nH]3)n2)c1)N1CCCC1	radiometric	1 µM	24
CC(C)(O)[C@H]1CC[C@H](Nc2ccc3ncc(-c4cccc(C(F)(F)F)c4)n3n2)CC1	–	1 µM	24.8
CN1CCc2cc(Nc3ncc(C4CC4)c(NCCCNC(=O)C4CCC4)n3)ccc2C1	radiometric	1 µM	44
O=C(Nc1cnn(-c2csc(C(=O)NC3COC3)c2)c1)Nc1ccccc1Cl	–	5 µM	98.2
Brc1cnc(Nc2cccc(CN3CCOCC3)c2)nc1NCCc1c[nH]cn1	radiometric	1 µM	6
CC(C)(C)c1nc(-c2cccc(NS(=O)(=O)c3c(F)cccc3F)c2F)c(-c2ccnc(N)n2)s1	radiometric	1 µM	90
